Data on 21 molecules can be found in ChEMBL document CHEMBL2046315, “Design, synthesis and structure-activity relationships of 5-alkylaminolquinolines as a novel series of CRF1 receptor antagonists” (Bioorg Med Chem Lett, 2012).

In test [1] the target is T1, Corticotropin-releasing factor receptor 1 (Homo sapiens, UniProt P34998).
T1 sequence (P34998 whole entry): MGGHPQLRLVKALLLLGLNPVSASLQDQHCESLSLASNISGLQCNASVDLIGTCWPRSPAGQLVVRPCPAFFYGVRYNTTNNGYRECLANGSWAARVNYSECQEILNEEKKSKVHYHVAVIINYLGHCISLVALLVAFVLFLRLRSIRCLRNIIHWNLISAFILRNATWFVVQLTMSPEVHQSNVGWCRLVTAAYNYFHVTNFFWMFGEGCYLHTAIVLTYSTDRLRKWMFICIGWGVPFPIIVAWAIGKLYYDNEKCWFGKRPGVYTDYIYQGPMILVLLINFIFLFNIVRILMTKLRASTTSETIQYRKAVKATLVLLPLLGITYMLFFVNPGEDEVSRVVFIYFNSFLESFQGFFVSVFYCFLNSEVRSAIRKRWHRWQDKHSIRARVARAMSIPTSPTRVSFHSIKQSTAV
Put plainly: Displacement of [125I]-CRF from human CRF1 receptor expressed in HEK293 cells after 2 hrs by scintillation proximity assay. It counts as cell-based. The gist of the method: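 Membranes (5 µg/well) with WGA-coated SPA beads and 0.1 nM [125I]-human/rat CRF. Assay buffer is phosphate-buffered saline with 10 mM MgCl2, 2 mM EGTA, 1.5% BSA and protease inhibitors, pH 7.0. Nonspecific binding defined with 0.4 µM sauvagine. Incubated over 2 h at room temperature and counted after centrifugation. Specific binding expressed as % of total; IC50 from concentration-response curve.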

Test [2] concerns the target T1, Corticotropin-releasing factor receptor 1. The experiment in a line: Antagonist activity at human CRF1 receptor expressed in HEK293 cells assessed as inhibition of CRF-stimulated intracellular cAMP accumulation preincubated for 30 mins measured after 30 mins by enzyme immunoassay. It counts as functional, cell-based. The gist of the method:
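Cells seeded at 5 × 10^4/well in DMEM with 0.1% FBS and 1 mM IBMX, pre-incubated 30 min, then test compound added for 30 min at 37 °C. Stimulation with 1 nM human/rat CRF for 30 min at 37 °C, followed by cell lysis. cAMP measured by EIA, basal (no CRF) subtracted, expressed as % of total production. IC50 from concentration-response curve.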
In general terms: cAMP levels reflect the balance of adenylyl cyclase and phosphodiesterase activity.

Where only a bound is given, the exact number is not on record here.

As a reminder, the IC50 is the concentration that gives 50% inhibition. In test [1], `CCCN(CCC)c1cccc2nc(Oc3c(C)cc(C)cc3C)c(C)cc12` registered an IC50 of 79 nM.

`CCCN(CCC)c1cccc2nc(Oc3c(OC)cc(COC)cc3OC)c(C)cc12`: the IC50 is 163 nM in test [2] and 138 nM in test [1].

`COCc1cc(OC)c(Oc2nc3cccc(N(CC4CCOCC4)CC4CC4)c3cc2C)c(OC)c1` showed an IC50 in test [1] of 762 nM.

Molecule `CCN(CC1CCOCC1)c1cccc2nc(Oc3c(OC)cc(COC)cc3OC)c(C)cc12` registered an IC50 in test [1] of 646 nM.

In the case of `COCc1cc(OC)c(Oc2nc3cccc(N(CC4CC4)C4CCOCC4)c3cc2C)c(OC)c1`, the IC50 in test [1] turned out to be 157 nM.

Regarding `CCN(c1cccc2nc(Oc3c(OC)cc(COC)cc3OC)c(C)cc12)C1CCOCC1`, the IC50 in test [1] amounted to 323 nM.

`CCC(CC)Nc1cccc2nc(Oc3c(OC)cc(COC)cc3OC)c(C)cc12`: in test [1], the IC50 is above 1000 nM.

Molecule `COCc1cc(OC)c(Oc2nc3cccc(NC4CCCCC4)c3cc2C)c(OC)c1` had an IC50 in test [1] above 1000 nM.

Consider `CCN(Cc1ccncc1)c1cccc2nc(Oc3c(OC)cc(COC)cc3OC)c(C)cc12`, for which the IC50 in test [1] was above 1000 nM.

As to `CCN(CC)c1cccc2nc(Oc3c(OC)cc(COC)cc3OC)c(C)cc12`, the IC50 in test [2] is 167 nM; in test [1], 70 nM.

As to `CCCN(CCC)c1cccc2nc(Nc3c(C)cc(C)cc3C)c(C)nc12`, the figures for the IC50 in test [2] and in test [1] were 563 nM and 155 nM, respectively.

Turning to `CCCC(CCC)Nc1cccc2nc(Nc3c(C)cc(C)cc3C)c(C)nc12`, the IC50 in test [1] came to 197 nM.

With `CCCN(CCC)c1cccc2nc(Nc3c(C)cc(C)cc3C)c(=O)[nH]c12`, the IC50 is 469 nM in test [2] and 100 nM in test [1].

Take `CCCN(CCC)c1cccc2nc(Nc3c(C)cc(C)cc3C)c(=O)n(C)c12`: in test [1], the IC50 came out at 672 nM.

As for `CCCN(CCC)c1cccc2nc(N(C)c3c(C)cc(C)cc3C)c(=O)n(C)c12`, in test [1], the IC50 was above 1000 nM.

As to `CCCN(CCC)c1cccc2nc(Nc3c(C)cc(C)cc3C)c(C)cc12`, the IC50 in test [2] was determined as 372 nM; in test [1], 88 nM.

The molecule `Cc1cc(C)c(Nc2nc3cccc(N(CC4CC4)CC4CC4)c3cc2C)c(C)c1` registered an IC50 in test [1] of 75 nM.

In turn, `Cc1cc(C)c(Nc2nc3cccc(N(CC4CCOCC4)CC4CC4)c3cc2C)c(C)c1` displayed a 50% inhibitory concentration (IC50) in test [1] of 742 nM.

Regarding `Cc1cc(C)c(Nc2nc3cccc(N(CC4CC4)C4CCOCC4)c3cc2C)c(C)c1`, the IC50 in test [2] was 255 nM; in test [1], 90 nM.

In the case of `CCCN(CCC)c1cccc2nc(Nc3c(OC)cc(COC)cc3OC)c(C)cc12`, the IC50 in test [1] is 472 nM.

In test [1], `CCCN(CCC)c1cccc2nc(Nc3c(OC)cc(OC)cc3OC)c(C)cc12` showed an IC50 above 1000 nM.
